pIC50: −log10 of the molar value.
Key:
K562 = assay: Growth inhibition of human K562 cells expressing p210Bcr/Abl after 96 hrs by trypan blue exclusion assay; assay type: functional, cell-based; conditions: K562, 96 h
Procedure, shortened: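 K562 cells were kept in RPMI with 10% FBS and penicillin–streptomycin at 37 °C under 5% CO2. Cells were seeded at 1 × 10^5 cells/mL with a range of compound concentrations, using DMSO as the negative control. After 96 h, viability was counted by Trypan blue exclusion and expressed as percent of DMSO control to derive GI50.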

DU-145 = assay: Growth inhibition of human DU145 cells after 96 hrs by trypan blue exclusion assay; assay type: functional; conditions: DU-145, 96 h
Bcr/Abl fusion protein = Bcr/Abl fusion protein (Homo sapiens, UniProt P00519); assay: Inhibition of BCR/ABL p210 autophosphorylation in human K562 cells after 2 hrs by Western blot analysis; assay type: cell-based
Sequence of Bcr/Abl fusion protein (P00519 whole entry, the tested form may be a part): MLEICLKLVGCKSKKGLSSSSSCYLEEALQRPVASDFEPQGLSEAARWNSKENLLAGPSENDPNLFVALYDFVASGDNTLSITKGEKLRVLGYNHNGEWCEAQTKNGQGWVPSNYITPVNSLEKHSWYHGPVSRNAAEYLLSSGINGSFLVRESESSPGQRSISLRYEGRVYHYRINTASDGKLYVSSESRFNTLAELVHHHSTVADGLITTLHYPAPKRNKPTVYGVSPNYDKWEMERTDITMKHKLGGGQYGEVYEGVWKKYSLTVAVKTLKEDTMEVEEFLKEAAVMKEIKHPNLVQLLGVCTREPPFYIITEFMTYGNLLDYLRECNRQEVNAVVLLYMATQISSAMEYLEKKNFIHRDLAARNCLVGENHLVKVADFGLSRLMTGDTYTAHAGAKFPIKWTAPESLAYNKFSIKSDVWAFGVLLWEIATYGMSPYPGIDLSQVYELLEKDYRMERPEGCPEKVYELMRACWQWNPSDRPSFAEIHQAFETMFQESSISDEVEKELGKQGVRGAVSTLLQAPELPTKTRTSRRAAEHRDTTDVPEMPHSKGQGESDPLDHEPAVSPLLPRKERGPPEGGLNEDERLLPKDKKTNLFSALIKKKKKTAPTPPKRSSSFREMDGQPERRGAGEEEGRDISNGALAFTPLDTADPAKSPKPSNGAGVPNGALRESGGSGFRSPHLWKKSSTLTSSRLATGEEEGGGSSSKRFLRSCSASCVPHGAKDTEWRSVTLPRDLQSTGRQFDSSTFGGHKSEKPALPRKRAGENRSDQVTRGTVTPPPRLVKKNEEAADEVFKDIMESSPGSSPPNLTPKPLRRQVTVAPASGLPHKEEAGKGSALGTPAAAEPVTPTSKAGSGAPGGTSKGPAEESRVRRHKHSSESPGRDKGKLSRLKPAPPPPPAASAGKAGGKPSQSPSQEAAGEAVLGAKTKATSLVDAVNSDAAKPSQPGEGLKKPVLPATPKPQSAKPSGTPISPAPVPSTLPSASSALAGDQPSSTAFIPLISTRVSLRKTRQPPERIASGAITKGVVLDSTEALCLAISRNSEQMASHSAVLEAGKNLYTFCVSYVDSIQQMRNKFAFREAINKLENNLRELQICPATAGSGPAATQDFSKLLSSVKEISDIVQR
Sequence of Bcr/Abl fusion protein (P11274 whole entry, further chain, the tested form may be a part): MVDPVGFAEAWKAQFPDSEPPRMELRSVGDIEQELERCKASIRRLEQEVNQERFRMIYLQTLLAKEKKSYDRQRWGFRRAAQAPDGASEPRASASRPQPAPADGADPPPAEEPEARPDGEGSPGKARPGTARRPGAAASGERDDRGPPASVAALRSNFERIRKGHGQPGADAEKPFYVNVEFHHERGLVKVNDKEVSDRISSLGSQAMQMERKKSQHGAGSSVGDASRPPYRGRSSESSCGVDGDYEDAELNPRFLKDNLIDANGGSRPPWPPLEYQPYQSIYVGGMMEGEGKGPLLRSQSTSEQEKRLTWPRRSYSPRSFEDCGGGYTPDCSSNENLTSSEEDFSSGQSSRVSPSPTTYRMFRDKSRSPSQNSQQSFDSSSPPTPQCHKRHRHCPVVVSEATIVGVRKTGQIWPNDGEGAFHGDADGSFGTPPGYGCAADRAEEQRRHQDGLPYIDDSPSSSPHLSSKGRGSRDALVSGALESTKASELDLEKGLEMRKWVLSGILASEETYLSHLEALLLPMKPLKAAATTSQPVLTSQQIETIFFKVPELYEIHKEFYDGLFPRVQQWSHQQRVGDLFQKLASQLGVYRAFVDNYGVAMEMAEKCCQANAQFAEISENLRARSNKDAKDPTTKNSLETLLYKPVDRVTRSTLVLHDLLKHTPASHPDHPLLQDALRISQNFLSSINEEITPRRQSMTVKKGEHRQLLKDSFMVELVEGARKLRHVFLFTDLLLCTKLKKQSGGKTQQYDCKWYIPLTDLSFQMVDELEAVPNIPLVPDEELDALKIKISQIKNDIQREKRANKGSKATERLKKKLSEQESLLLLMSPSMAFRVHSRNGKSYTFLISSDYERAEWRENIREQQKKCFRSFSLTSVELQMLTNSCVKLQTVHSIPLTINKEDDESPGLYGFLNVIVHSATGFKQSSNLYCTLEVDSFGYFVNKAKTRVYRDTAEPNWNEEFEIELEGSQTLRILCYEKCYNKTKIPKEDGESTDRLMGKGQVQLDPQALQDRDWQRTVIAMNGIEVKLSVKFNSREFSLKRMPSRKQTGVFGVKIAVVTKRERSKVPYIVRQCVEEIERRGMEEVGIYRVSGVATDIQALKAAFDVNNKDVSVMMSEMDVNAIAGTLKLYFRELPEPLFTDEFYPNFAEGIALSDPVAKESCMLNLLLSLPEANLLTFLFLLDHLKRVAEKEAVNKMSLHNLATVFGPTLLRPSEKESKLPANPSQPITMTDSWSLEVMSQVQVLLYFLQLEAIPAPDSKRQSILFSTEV

[1] = Aqueous solubility of the compound; assay type: physicochemical; conditions: buffer

| SMILES | GI50 (K562) [nM] | pIC50 (K562) | GI50 (DU-145) [µM] | pIC50 (Bcr/Abl fusion protein) | solubility [1] [µg/mL] |
| --- | --- | --- | --- | --- | --- |
| O=C(O)c1ccc(C(=O)/C(=C\c2ccc(Br)c([N+](=O)[O-])c2)SCc2ccc(Cl)cc2Cl)cc1 | < 1000 | 6.22 | 1 | 5.60 | < 1000 |
| O=C(O)c1ccc(C(=O)/C(=C\c2ccc([N+](=O)[O-])cc2F)SCc2ccc(Br)cc2)cc1 | – | 5.12 | – | < 4.70 | < 1000 |
| O=C(O)c1ccc(C(=O)/C(=C\c2ccc(Cl)c([N+](=O)[O-])c2)SCc2ccc(Cl)cc2Cl)cc1 | < 1000 | 6.22 | 1 | 5.60 | < 1000 |
| O=C(O)c1ccc(C(=O)/C(=C\c2ccc(F)c([N+](=O)[O-])c2)[S+]([O-])Cc2ccc(Br)cc2)cc1 (stereo not given) | – | 4.12 | – | < 4.70 | < 1000 |
| O=C(O)c1ccc(C(=O)/C(=C\c2ccc(O)c(Br)c2)SCc2ccc(Br)cc2)cc1 | 25000 | 4.46 | 25 | < 4.70 | < 1000 |
| O=C(O)c1ccc(C(=O)/C(=C\c2ccc(Cl)c([N+](=O)[O-])c2)S(=O)(=O)Cc2ccc(Br)cc2)cc1 | 25000 | 4.60 | 25 | < 4.70 | < 1000 |
| O=C(O)c1ccc(C(=O)/C(=C\c2ccc(Cl)c([N+](=O)[O-])c2)SCc2ccccc2F)cc1 | < 1000 | 6.10 | 1 | 5.00 | < 1000 |
| O=C(O)c1ccc(C(=O)/C(=C\c2ccc(F)c([N+](=O)[O-])c2)S(=O)(=O)Cc2ccc(Br)cc2)cc1 | – | 5.30 | – | < 4.70 | < 1000 |
| O=C(O)c1ccc(C(=O)/C(=C\c2ccc(F)cc2[N+](=O)[O-])SCc2ccc(Br)cc2)cc1 | – | 4.70 | – | < 4.70 | < 1000 |
| O=C(/C(=C\c1ccc(OCc2ccccc2)cc1)S(=O)(=O)Cc1ccc(Cl)cc1)c1ccc(Cl)cc1 | 1000 | – | 1 | – | – |
| COc1cc(OC)c(/C=C(\C(=O)c2ccc(Br)cc2)S(=O)(=O)c2ccc(Br)cc2)c(OC)c1 | > 100000 | – | > 100 | – | – |
| O=C(/C(=C\c1ccc(O)c([N+](=O)[O-])c1)S(=O)(=O)c1ccc(I)cc1)c1ccc(I)cc1 | 25000 | – | 25 | – | – |
| COc1ccc(/C=C(\C(=O)c2ccc(Cl)cc2)S(=O)(=O)c2ccc(Br)cc2)cc1 | 10000 | – | 10 | – | – |
| COc1cc(OC)c(/C=C(\C(=O)c2ccc([N+](=O)[O-])cc2)S(=O)(=O)Cc2ccc(Cl)cc2)c(OC)c1 | 10000 | – | 10 | – | – |
| Cc1ccc(S(=O)(=O)/C(=C/c2ccc(C)s2)C(=O)c2ccc(Br)cc2)cc1 | 50000 | – | 25 | – | – |
| O=C(/C(=C\c1ccc(Br)cc1)Sc1ccc(Br)cc1)c1ccc(Cl)cc1 | 1000 | – | 1 | – | – |
| O=C(/C(=C\c1ccc([N+](=O)[O-])c(O)c1)S(=O)(=O)c1ccc(Br)cc1)c1c(F)c(F)c(F)c(F)c1F | 1000 | – | 1 | – | – |
| O=C(/C(=C\c1ccc(Br)cc1)Sc1ccc(Br)cc1)c1ccc(Br)cc1 | 2500 | – | 1 | – | – |
| O=C(/C(=C\c1ccccc1O)Sc1ccccc1Br)c1ccc(Br)cc1 | 50000 | – | 50 | – | – |
| COc1ccc(OC)c(/C=C(/SCc2ccc(Cl)c(Cl)c2)C(=O)c2ccc(Cl)cc2)c1 | 10000 | – | 10 | – | – |

| SMILES | GI50 (K562) [nM] | pIC50 (K562) | GI50 (DU-145) [µM] | pIC50 (Bcr/Abl fusion protein) | solubility [1] [µg/mL] |
| --- | --- | --- | --- | --- | --- |
| O=C(/C(=C\c1ccc([N+](=O)[O-])c(O)c1)SCc1ccc(Br)cc1)C1CCNC1 (stereo not given) | > 100000 | – | > 100 | – | – |
| COc1ccc(C=C(C(=O)c2ccc(OC)cc2)S(=O)(=O)Cc2ccc([N+](=O)[O-])cc2)cc1 | 10000 | – | 25 | – | – |
| COc1ccccc1/C=C(\C(=O)c1ccc([N+](=O)[O-])cc1)S(=O)(=O)Cc1ccc(Cl)cc1 | 10000 | – | 10 | – | – |
| COc1cc(OC)c(/C=C(/SCc2ccc(Cl)cc2Cl)C(=O)c2ccc(Cl)cc2)c(OC)c1 | 25000 | – | 1 | – | – |
| Cc1ccc(/C=C(\C(=O)c2ccc(Br)cc2)S(=O)(=O)Cc2ccc(F)cc2)s1 | 1000 | – | 1 | – | – |
| O=C(/C(=C\c1ccc(Cl)cc1)SCc1ccc(Cl)cc1)c1ccccc1Cl | 1000 | – | 30 | – | – |
| CCOc1ccc(/C=C(\C(=O)c2ccc(Br)cc2)S(=O)(=O)c2ccc(Br)cc2)cc1OC | 1000 | – | 1 | – | – |
| Cc1ccc(S/C(=C/c2ccc(Cl)cc2)C(=O)c2ccc(Cl)cc2)cc1 | 1000 | – | 10 | – | – |
| O=C(/C(=C\c1c[nH]c2ccc(Br)cc12)SCc1ccc(Cl)cc1Cl)c1ccc(Cl)cc1 | 1000 | – | 10 | – | – |
| Cc1cc(C)cc(/C=C(\C(=O)c2ccc(Cl)cc2)S(=O)(=O)c2ccc(Br)cc2)c1 | 10000 | – | 10 | – | – |
| Cc1ccc(S/C(=C/c2ccc(F)cc2F)C(=O)c2ccc(Br)cc2)cc1 | > 100000 | – | > 100 | – | – |
| Cc1ccc(S(=O)(=O)/C(=C/c2ccc(N(C)C)cc2)C(=O)c2ccc(Br)cc2)cc1 | > 100000 | – | 50 | – | – |
| COc1ccc(/C=C(/SCc2ccc(Cl)cc2)C(=O)c2ccc(Br)cc2)cc1 | 1000 | – | 10 | – | – |
| Cc1ccc(CS/C(=C/c2ccccc2OCc2ccccc2)C(=O)c2ccc(Cl)cc2)cc1 | 1000 | – | 1 | – | – |
| O=C(/C(=C\c1ccc2ccccc2n1)SCc1ccc(F)cc1)c1ccc(Br)cc1 | 25000 | – | 25 | – | – |
| CCOc1ccc(/C=C(/Sc2ccccc2Cl)C(=O)c2ccc(Cl)cc2)cc1OC | 1000 | – | 50 | – | – |
| O=C(/C(=C\c1c(O)cc(O)cc1O)SCc1ccc(Cl)cc1)c1ccc(Cl)cc1 | > 100000 | – | > 100 | – | – |
| O=C(/C(=C\c1ccc(Br)c([N+](=O)[O-])c1)S(=O)(=O)c1ccc(Br)cc1)c1ccc(Br)cc1 | 10000 | – | 10 | – | – |
| Cc1ccc(S(=O)(=O)/C(=C/c2ccc(Br)cc2)C(=O)c2ccc(Br)cc2)cc1 | 4000 | – | 10 | – | – |

The next lines start with the values.

| GI50 (K562) [nM] | pIC50 (K562) | GI50 (DU-145) [µM] | pIC50 (Bcr/Abl fusion protein) | solubility [1] [µg/mL] | SMILES |
| --- | --- | --- | --- | --- | --- |
| – | 6.52 | – | 5.60 | < 1000 | O=C(O)c1ccc(C(=O)/C(=C\c2ccc(F)c([N+](=O)[O-])c2)SCc2ccccc2)cc1 |
| < 1000 | 6.22 | 1 | 5.60 | < 1000 | O=C(/C(=C\c1ccc(F)c([N+](=O)[O-])c1)SCc1ccc(F)cc1)c1ccc(F)cc1 |
| < 1000 | 6.52 | 1 | 5.60 | < 1000 | Cc1ccc(CS/C(=C/c2ccc(F)c([N+](=O)[O-])c2)C(=O)c2ccc(C(=O)O)cc2)cc1 |
| < 1000 | 6.40 | 1 | 5.60 | < 1000 | O=C(O)c1ccc(C(=O)/C(=C\c2ccc(F)c([N+](=O)[O-])c2)SCc2ccc(Cl)cc2Cl)cc1 |
| – | 5.82 | – | 4.70 | < 1000 | O=C(O)c1ccc(C(=O)/C(=C\c2ccc(F)c([N+](=O)[O-])c2)Sc2ccc(Br)cc2)cc1 |
| 1000 | 4.70 | 1 | < 4.70 | < 1000 | COc1cc(/C=C(/SCc2ccc(Br)cc2)C(=O)c2ccc(C(=O)O)cc2)ccc1F |
| < 1000 | 6.22 | < 1 | 5.60 | < 1000 | O=C(O)c1ccc(C(=O)/C(=C\c2ccc(Br)c([N+](=O)[O-])c2)SCc2ccc(Cl)cc2)cc1 |
| – | 5.12 | – | < 4.70 | < 1000 | O=C(O)c1ccc(C(=O)/C(=C\c2cc([N+](=O)[O-])ccc2F)SCc2ccc(Br)cc2)cc1 |
| < 1000 | 6.40 | 1 | 5.60 | < 1000 | O=C(O)c1ccc(C(=O)/C(=C\c2ccc(F)c([N+](=O)[O-])c2)SCc2ccc(F)cc2)cc1 |
| – | 5.30 | – | < 4.70 | < 1000 | O=C(O)c1ccc(C(=O)/C(=C\c2ccc([N+](=O)[O-])c(F)c2)SCc2ccc(Br)cc2)cc1 |
| 50000 | 4.12 | 50 | < 4.70 | < 1000 | O=C(O)c1ccc(C(=O)/C(=C\c2ccc(O)c([N+](=O)[O-])c2)SCc2ccc(Br)cc2)cc1 |
| 1000 | 6.30 | 1 | 5.00 | < 1000 | O=C(O)c1ccc(C(=O)/C(=C\c2ccc(F)c([N+](=O)[O-])c2)SCc2ccccc2Cl)cc1 |
| < 1000 | 6.30 | 1 | 5.00 | < 1000 | O=C(O)c1ccc(C(=O)/C(=C\c2ccc(Cl)c([N+](=O)[O-])c2)SCc2ccc(Cl)cc2)cc1 |
| < 1000 | 6.40 | 1 | 4.82 | < 1000 | O=C(O)c1ccc(C(=O)/C(=C\c2ccc(Br)c([N+](=O)[O-])c2)SCc2ccc(F)cc2)cc1 |
| < 1000 | 6.05 | 1 | 5.00 | < 1000 | O=C(O)c1ccc(C(=O)/C(=C\c2ccc(Br)c([N+](=O)[O-])c2)SCc2ccc(Br)cc2)cc1 |
| < 1000 | 6.30 | 1 | 5.60 | < 1000 | O=C(O)c1ccc(C(=O)/C(=C\c2ccc(Cl)c([N+](=O)[O-])c2)SCc2ccc(F)cc2)cc1 |
| 1000 | – | 10 | – | – | Cc1ccc(CS/C(=C/c2ccc(C(=O)O)cc2)C(=O)c2ccc(Cl)c([N+](=O)[O-])c2)cc1 |
| 1000 | – | 1 | – | – | Cc1ccc(CS/C(=C/c2ccc(Cl)c([N+](=O)[O-])c2)C(=O)c2ccc(C(=O)O)cc2)cc1 |
| 10000 | – | 10 | – | – | O=C(/C(=C\c1ccc(O)c([N+](=O)[O-])c1)SCc1ccc(Cl)cc1)c1ccc(Cl)cc1 |

Source: ChEMBL document CHEMBL1240409, “Design, synthesis and evaluation of (E)-alpha-benzylthio chalcones as novel inhibitors of BCR-ABL kinase” (Bioorg Med Chem, 2010)
